Experimental data from ChEMBL document CHEMBL1212766, “Dose escalation study of the safety, tolerability, and pharmacokinetics of nemonoxacin (TG-873870), a novel potent broad-spectrum nonfluorinated quinolone, in healthy volunteers” (Antimicrob Agents Chemother, 2010).
Values after ≈ are worked out from the molar mass of the structure shown.

Experiments:
Staphylococcus aureus = assay: Ratio of fCmax to MIC90 for methicillin-resistant Staphylococcus aureus; type: functional
In short: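 Fasted healthy adults got a single oral 500 mg dose with 240 ml water. Plasma was sampled predose to 96 h and assayed by LC-MS/MS (5–5,000 ng/ml). Cmax was read from individual profiles, and AUC0-∞ came from linear trapezoid plus extrapolation. Free fraction was measured by ultrafiltration (30,000 MWCO) of 0.5 and 6 h plasma. Free exposure was divided by the isolate MIC90.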

Streptococcus pneumoniae = assay: Antimicrobial activity against penicillin-sensitive Streptococcus pneumoniae; type: functional
[1] = Clearance in healthy human assessed as recovery of unchanged drug in urine at 125 […], po administered as single dose; type: ADME, organism-based; design: route oral; settings: read-out: Recovered in urine
In short: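 Healthy volunteers, six on drug per cohort, fasted 10 h and given one oral dose with 240 ml water, then fasted 4 h more. Urine was pooled over intervals from 0-2 to 72-96 h and stored at about −70°C. Drug was measured by solid-phase extraction and LC-MS/MS (LLOQ 200 ng/ml), giving the percent of dose recovered unchanged. Values are means (SD).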

Homo sapiens [2] = assay: Toxicity in healthy human assessed as occurrence of nausea at 50 […], po; type: organism-based; design: route oral; settings: in vivo
Homo sapiens [3] = assay: Toxicity in healthy human assessed as occurrence of oral hypoesthesia at 25 […], po; type: organism-based; design: route oral; settings: in vivo
Homo sapiens [4] = assay: Toxicity in healthy human assessed as occurrence of pruritus at 500 […], po; type: organism-based; design: route oral; settings: in vivo
[5] = Cmax in healthy human at 1000 mg, po administered as single dose; settings: in vivo
Homo sapiens [6] = assay: Terminal volume of distribution in healthy human at 125 mg, po administered as single dose; settings: in vivo
Homo sapiens [7] = assay: Toxicity in healthy human assessed as occurrence of headache at 50 […], po; type: organism-based; design: route oral; settings: in vivo
Homo sapiens [8] = assay: Clearance in healthy human at 250 mg, po administered as single dose; settings: in vivo
[9] = Tmax in healthy human at 1000 mg/kg, po administered as single dose; type: ADME, organism-based; design: route oral; settings: in vivo
In short: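 Tmax was read by visual inspection of individual plasma concentration–time profiles. Plasma was sampled at 0.5-h steps early on and then out to 96 h, and assayed by LC-MS/MS. Subjects were fasted healthy volunteers, six per cohort, given one oral dose with 240 ml water. Values are means (SD).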

[10] = Cmax in healthy human at 250 mg, po administered as single dose; settings: in vivo
[11] = Renal clearance in healthy human at 125 mg, po administered as single dose; settings: in vivo, read-out: CL_renal (converted)
[12] = Terminal phase elimination half-life in healthy human at 250 […], po administered single dose; type: ADME, organism-based; design: route oral; settings: in vivo
In short: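 After one fasted oral dose (six healthy subjects per cohort), plasma was sampled from 0.5 to 96 h and assayed by LC-MS/MS (LLOQ 5 ng/ml). λz came from least-squares regression on at least the last three log-concentration points, and t1/2 = 0.693/λz. Values are means (SD).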

Homo sapiens [13] = assay: Toxicity in healthy human assessed as occurrence of nausea at 125 […], po; type: organism-based; design: route oral; settings: in vivo

With `COc1c(N2C[C@@H](C)C[C@H](N)C2)ccc2c(=O)c(C(=O)O)cn(C3CC3)c12` [NEMONOXACIN] the Ratio (Staphylococcus aureus) was 48, the MIC90 (Streptococcus pneumoniae) was 0.015 µg/mL (≈ 0.0404 µM) and the dose excreted [1] was 38.3%. The Activity (Homo sapiens [2]) was 0%, the Activity (Homo sapiens [3]) was 0% and the Activity (Homo sapiens [4]) was 0%. For the same compound, the Cmax [5] was 7220 ng/mL, the Vbeta (Homo sapiens [6]) was 3.38 L/kg and the Activity (Homo sapiens [7]) was 0%. For the same compound, the CL (Homo sapiens [8]) was 4 mL/min/kg, the Tmax [9] was 1.67 h and the Cmax [10] was 2400 ng/mL. For the same compound, the CL renal [11] was 1.33 mL/min/kg, the half-life [12] was 10.9 h and the Activity (Homo sapiens [13]) was 0%.
